Data reported in the RNAGym collection of RNA variant scans (doi:10.1126/science.aae0568).
Variants at the floor of the assay were thinned out.

B1: tRNA (parent)
chain: GUUCCGUUGGCGUAAUGGUAACGCGUCUCCCUCCUAAGGAGAAGACUGCGGGUUCGAGUCCCGUACGGAACG

Variants of: B1
Assay: yeast fitness relative to wild type (ratio to wild type); higher = fitter; tRNA-Arg(CCU), competitive growth, 37 C, YPD
Summary of the method: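 Variants of the tRNA-Arg(CCU) gene were chemically synthesised with a 3% per-site mutation rate across 69 sites and placed at the native genomic locus in Saccharomyces cerevisiae. Six parallel replicates of the pooled strains were competed in YPD at 37°C for 24 hours, and gene amplicons from the start and end populations were read by 100-nucleotide paired-end sequencing. Darwinian fitness relative to wild type was derived from changes in genotype frequencies. Genotypes required ≥ 100 starting reads, and estimates < 0.5 were set to 0.5.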

Variant	yeast fitness
GUUCCGUAGGCGUAAUGCUAACGCCUCUCCCUCCUAAGGAGAAGUCUGGGGGUUCGAGUCCCGUACGGAACG	≤ 0.5
GUUCCGUAGGCGUAAUGGUAACGCGUCUCCCUCUUAAGGAGAAGACUGCGGGUUCGAGUCACGUACGGAACG	≤ 0.5
GUUCCGUAGCCCUAAUGGUAACGCGUCUCCCUCGUAAGGAGAAGACUGCGGGUUCGAGUCCCGUACUGAACG	≤ 0.5
GUUCCGUAGGCGUAAUGGUAACGCGUCUCCCUCCUAAGGAGAAGACUGCGGGUUUGAGUCCCGUACGGAACG	≤ 0.5
GUUCCGUAGGCGUAAUGGUAACGCGUCUCCCUCCUAAGGAGAAGACUGCGGGUUGGAGUCCCGUACGGAACG	≤ 0.5
GUUCCGUAGGCGUAAUGGUAACGCGUCUCCCUCCUAAGGAGAAGACUGCGGGUUCGAGUGCCGUACAGAACG	≤ 0.5
GUUCCGUAGGCGUAAUGGUAACGCAUCUCCCUCCUAAGGAGAAGACUCCGGGUUCGAGUCCAGUACGGAACG	≤ 0.5
GUUCCGUAGGCAUAAUGGUAGCGCGUCUCCCUCCUAAGGAGAAGACUGCGGGUUCGAGUCCUGUACGGAACG	0.697
GUUCCGUAGGCCUAAUAGUAACGCGUCUUCCUCCUAAAGAGAACACUGCAGGUUCGAGUCCCGUACGGAACG	≤ 0.5
GUUCCGUAGGCGUAAUGGUAACCCGUCUCCCUCCUAAGGAGAAGACUGCGGGUUCAAGUCCCGUACGGAACG	0.539
GUUCCGUAGGCGUAAUGAUAACGCGUCUCCCUCCUAAGGAGAAGACUGCGGGUUCGAGUCCCGUACGGCACG	≤ 0.5
GUUCCGUAGGCGUAAUGCUAACGCGUUUCCCUCCUAAGGAGAAGAAUGCAGGUUCGAGUCCUGUACGGAACG	≤ 0.5
GUUCCGUAGGCGUAAUGCCCACGCGUCUCCCUCCUGAGGAGAAGACUGCGGGUUCGAGUCCCGAACCGAACG	≤ 0.5
GUUCCGUACGCGUAGUGGUAACGCGUCUCCCUCCUAAGGAGAAGACUGCGGGUACGAGUCCCGUACGGAACG	≤ 0.5
GUUCCGUAGGCGUAAUGGUAACGCGUCUCCCUCUUAAGGAGAAGACUGCGGGUUCGAGUCCCGUUCGGAACG	≤ 0.5
GUUCCGUAGGCGUAAUGGUAACGCGUCUCCCUCCUAAGGAGAAGACUGCGGGUUCGAGUCUCCUGCGGAACG	≤ 0.5
GUUCCGUAGGCGUAAUGAUAACGCGUCUCACACCGAAGGAGAAGACUGCGGGUUCGAGUCCCGUACAGAACG	0.527
GUUCCGUAGCCCUAAUGGUAACGCGUCUCCCUCGUAAGGAGAAGACUGCGGGUUCGAGUCGCGUACGGAACG	≤ 0.5
GUUCCGUAGGCGUAAUGGUAACGCGUCUCCCUCCUAAGGAGAAGACUGCGGGUUCGAGUCUCGUACGGAACG	0.718
GUUCCGUAGGCAUAAUGGUAACGCGUCUCCCUCCUAAGGAGAAGACUGCGGGUUCGAGUCCAGUACGGAACG	0.53
GUUCCGUAGGCGUAAUGGUAACGCGUCUCCCUCCUAAGGAGAAGAAUGCGGGUCCGAGUCCCGUACGGAACG	0.666
GUUCCGUAAGCGUAAUGGGAACGGGUCUCCCUCCUAAGGAGAAGACUGCGGGUUCGAGUCCCGUACGGAACG	0.551
GUUCCGUAGGCGUAAUGAUAACGCGUCUCGCUCCUAAGGCGAAGACCGCGGGUUCGAGUCCCGUACGGAACG	≤ 0.5
GUUCCGUAGGCGUAAUGAUAACGCGUCUCACACCGAAGGAGAAGACUGCGGGUUCAAGUACGGUAAGGAACG	≤ 0.5
GUUCCGUAGGCGUAAUGGUAACACGUCUCCCGCCUAAGGAGAAGACUGCGGGUUCGAGUUCCGGACGGCACG	≤ 0.5

Variant	yeast fitness
GUUCCGUAGGCGUAAUGGUAACGCGUCUCCCUCUUAAGGAGAUGACUGCGGGUUCGAGCCCCGUACGGAACG	0.619
GUUCCGUAGGCGUAAUGGUAACGCGUCUCCCUCCUAACGAGAAGACUGCGGGUUCGAGUCCCGUACGGAACG	0.647
GUUCCGUAGGCGUAAUGGUAACCCGUCUCCCUCCUAAGGAGAAGACUGCGGGUUCGAGUCCCGUACGGAACG	≤ 0.5
GUUCCGUAGGCGUAAUGGUAACGCAUCUCCCUGCUAAGGAGGAGACUGCAGGUUCGAGUCCCGUACGGAACG	≤ 0.5
GUUCCGUAAGCGUAAUGGUACCGCGUCUCCCUCCUAAGGAGAAGACUGCGGGUUCGAGUCCCGUACGGAACG	≤ 0.5
GUUCCGUAGGCGUAAUAGUAACGCGCCUGCCUCCAAAGGAGGAGACUGCGGGUUCGAGUCCCGUACGGUACG	≤ 0.5
GUUCCGUAGACGUAAUGGUAACGCGUCUCCCUCCUAACGAGAAGACUGCGGGUUCGAGUCCCGUACGGAACG	≤ 0.5
GUUCCGUAGGCGUAAUGGUAACACGUCUCGCUCCUAAGGAGAAGACUGCGGGUUCGAGUCCCGUUCGGAACG	0.55
GUUCCGUAGGCGUAAUGGUAACGCGUCUCCCUCCUAAGCAGAGGACUGCGGGUUCGAGUCCCGUACGGAACG	0.605
GUUCCGUAGGCGUAAUGCUAACGCGUCUCCCUCCUUAGGAGAAGACUGCGGGUUCGAGUCCCGUAUGGAACG	0.505
GUUCCGUAGGCGUAAUGGUAACGCGUCUCCCUCCUAAAGAGAAGACUGCGGGUACGAGUCCCGUACGGAACG	≤ 0.5
GUUCCGUAGGCGUAAUGAUAACGCAUCUCCCUUCUAAGGAGAAGACUGCGAGUUCAAGUCCCGUAUGGAACG	≤ 0.5
GUUCCGUAGGCGUAAUGAUAACGCGUCUCCCUCCUAAGGAGAAGACGGCGGGUACGAGUCCCGUACGGAACG	≤ 0.5
GUUCCGUAGGCGUAAUGAUAACGCGUCUCGCACCGAAGGAGAAGACUGCGGGUUCGAGUCCCGUACAGAACG	≤ 0.5
GUUCCGUAGGCAUCAUGGUAACGCGUCUCCCUCCUAAGGAGAAGACUGCGGGUUCGAGUCCCGUACUGAACG	0.65
GUUCCGUAGGCCUAAUAGUAACGCGUCUCCCUUCUAAGGGCAAGACUGCGGGUUCGAGUCCCGUACGGAACG	≤ 0.5
GUUCCGUAGCCGUAAUGGUAACGCGUCUCCCUCUUAAGGAGAAGACUGCGGGUUCGAGUCUCGGACGGAACG	≤ 0.5
GUUCCGUAGGCGUAAUGAUAACGCGUCUCACACCGAAGGAGAAGACUGCGGGUUUGAGUCCCGUACAGAACG	≤ 0.5
GUUCCGUAGGCGUAAUAGUAACGUGUCUCCCUCCUAAGGAGAAGACUGCGGGUUCGAGUCCCGUACGGCACG	0.693
GUUCCGUAGGCGUAAUGCUAACGCGUCUCCCUCCUAAGGAGAAGACUGCGGGUUCGAGUCCCGUACGGAACG	≤ 0.5
GUUCCGUAGGCAUAAUGGUCACGCGUCUCCCUCCUAAGGAGAAGACUGCGGGUUCGAGUCCCGUACGGAACG	≤ 0.5
GUUCCGUAGGCGUAAUGGUAACACGUCUCUCUCCCAAGGAGAAGACUGCGGGUUCGAGUCCCGUACGGAACG	≤ 0.5
GUUCCGUAGCCGUAAUGGUAACGCGUAUCCCUCCUAAGGAGAAGACUACGGGUUCGAGUCCCGUACGGAACG	≤ 0.5
GUUCCGUAGGCGUAAUGGUAACGCGUCUCCCUCCUAAGGAGAAGAAUGCGGGUUCGAGUCCCGUACGGAACG	0.657
GUUCCGUAGGCGUAAUGGUAACGCGUCUCCCUCCUAAAGAGAAGACUCCGGGUUCGAGUCCCGUACAGAACG	0.69

Variant	yeast fitness
GUUCCGUAGGCGUAAUGCUAACGAGUUUCCCCCCUAAGGAGAAGACUGCGGGUGUGAGUCCCGUACGGAACG	≤ 0.5
GUUCCGUAAGCGUAAUGGUAACGGGUCUCCCUCCUAAGGAGAAGACUGCGGGUUCGAGUCCCGUACGGGACG	≤ 0.5
GUUCCGUAGGCGUAAUGGUAACGCGUCUCCCUCCUAAGGAGAAGACUGCGGGUUCGAGUCACGUACAGAACG	0.528
GUUCCGUAGACGCUAUGGUAACGCGUGUCCCUCCUAAGGAGAAGACCGCGGGUUCGAGUCCAGUACGGAACG	≤ 0.5
GUUCCGUAGGCGUAAUGAUAACGCGUUUCCAUCCUAAGGAGAAGACUGCGGGUUCGAGUCCCGUACGGAACG	≤ 0.5
GUUCCGUAGGCGUAAUGCUAACGCGUCUCCCUCCUAAGGAGAAGACUGCGGGUUCGAGUCCCGUAUGGAACG	≤ 0.5
GUUCCGUAGACGUAAUGGUAACGCGUCUCCCUCCUAAGGAGAAGACUGCGGGUUCGAGUCCCGUACCGUACG	≤ 0.5
GUUCCGUAGGCGUAAUGGUAACGCGUCUCCCUCCUAAGGAGAAGACUGCGGGUUCGAGUCCCGUAGGGAACG	0.582
GUUCCGUAGGCGUAAUGGUAACGCGUCUCCCUCCUAAGGAGAAGACUGCGGGUUCGAGUCCCGUAUGGAACG	0.775
GUUCCGUAGGCAUAAUGGUAACGCGUCUCCCUCCUAAGGAGAAGCCUGCGGGUUCGAGUCCCGUACGGAACG	≤ 0.5
GUUCCGUAGGCGUAAUGGUAACCCGUCUCCCUCCUAAGGAGAAGACUGCGGGUUCUAGUCCCGUUCGGAACG	≤ 0.5
GUUCCGUAGGCGUAAUGAUAACGCGUCUCCCUCCUAAGGAGAAGACUGCGGAUUCGAGACCCGUACCGAACG	≤ 0.5
GUUCCGUAGGCGUAAUGGUAACGCGUCUCCCUCCUAAGGAGAAGACUGUGGGUUCGAGUCCCGUACGGAACG	0.779
GUUCCGUACGCGUAAUGGUAACGCGUCUCCCUCCUAAGGAGAAGACUGCGGGUUCGCGUCCCGUACGGAACG	0.701
GUUCCGUAAGCGUAAUGGUAACGUGUCUCCCUCCUAAGGAGAAGACUGCGGGCUCGAGUGCCGUACGGAACG	≤ 0.5
GUUCCGUAGGCGUAAUAGUAACGCGUCUCCCACCUAAGGAGAGGACUGCGGGUUCGAGUCCCGUACGGAACG	≤ 0.5
GUUCCGUAGGCGUAAUGCUAACGCCUCUCCCUCCUAAGGAGAAGACUGCGGGUUCGAGUUACGUACGGAACG	≤ 0.5
GUUCCGUAGGCGUAAUGGUAACGCCUCUCCGUCCUAAGGAGAAGACUGCGGGUUCGAGUCCCGUACGGAACG	≤ 0.5
GUUCCGUAGGCGUAAUGGUAACGCGUCUCCCUCCUAAGCAGAAGACUGCGGGUUCGAGUCCCGUACGGAACG	0.555
GUUCCGUAGGCGUAAUGCUAACGAGACUCCCCCCUAAGGAGAAGACUGCGGGUUCGAGUCCCGUACGGAACG	≤ 0.5
GUUCCGUAGGCGUAAUGGUAACGCGUCUCCCUCCUAAGGAGAAGACUGCGGGUUCGAGUUCCGUACGGAACG	0.551
GUUCCGUAGGCGUAAUGCUAACGCGUUUCCCUCCUAAGGAGAAGACUGCGCGUUAGAGUCCUGUUCGAUACG	≤ 0.5
GUUCCGUAGGCGUAAUGGUAACACGUCUCCCUCCUGAGGAGAAGACUGCGGGUUCGAGUCCCGUACGGAACG	≤ 0.5
GUUCCGUAGGCGUAAUGCUAACGCCUCUCCCUCCUAAGGAGAAGACUGCGGGUUCGAGUUCCGAACGGAACG	≤ 0.5
GUUCCGUAGGCAUAAUGGUAACGCGUCUCCCUUCUAGGGAGAAGACUGCGGGUUCGAGUCCAGUACGGAACG	≤ 0.5
